Data set [1] has as its system Mus musculus. Kind of data set: Anticonvulsant activity in Kunming mouse assessed as inhibition of thiosemicarbazide-induced clonic seizures at 30 mg/kg, ip after 2.5 hrs. Format: functional. Further details: scale not given: the % may be the effect or the level left. The note with it: route intraperitoneal. The gist of the method:
(§1)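 Thiosemicarbazide, 50 mg/kg i.p., was given 0.5 h after compound or DMSO to KunMing mice, 10 per group. Mice were caged individually and observed for 2.5 h for clonic and tonic seizures and deaths.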

In data set [2] the test system is Mus musculus. Kind of data set: Anticonvulsant activity in Kunming mouse assessed as inhibition of bicuculline-induced tonic seizures at 30 mg/kg, ip after 0.5 hrs. Format: functional. Further details: scale not given: the % may be the effect or the level left. The settings on record: route intraperitoneal. The method in brief:
(§2)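 Kunming mice (18–22 g, 10/group) received test compound i.p. in DMSO; 0.5 h later bicuculline, 5.4 mg/kg, was given s.c. within 15–45 min of preparation. Mice were isolated and observed for at least 0.5 h for clonic seizures, tonic seizures and lethality.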

The subject of data set [3] is Mus musculus. Kind of data set: Neurotoxicity in Kunming mouse at 300 mg/kg, ip after 4 hrs. The data set is classed as toxicity, organism-based. Further details: dose 300 mg/kg, route intraperitoneal. The note with it: in vivo. The method in brief:
(§3)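 Rotarod neurotoxicity in KunMing mice (18–22 g) trained on a 3.2 cm diameter rod at 10 rpm. Compounds in DMSO were given i.p. at 30, 100 and 300 mg/kg, three mice per dose, and tested at 0.5 h and 4 h after dosing.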

Data set [4] deals with Mus musculus. Kind of data set: Anticonvulsant activity in Kunming mouse assessed as inhibition of bicuculline-induced death at 30 mg/kg, ip after 0.5 hrs. The data set is classed as functional. Further details: scale not given: the % may be the effect or the level left. The settings on record: route intraperitoneal. The method in brief:
as §2

The subject of data set [5] is Mus musculus. As to the kind of experiment: Anticonvulsant activity in Kunming mouse assessed as protection against maximal electric shock-induced seizures at 100 mg/kg, ip measured after 0.5 hrs. The data set is classed as functional, organism-based. The arrangement: dose 100 mg/kg. The gist of the method: (§4)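 KunMing mice (18–22 g), compounds dissolved in DMSO, given i.p. at 30, 100 and 300 mg/kg, three mice per dose. Current applied through corneal electrodes for 0.2 s at 0.5 h and 4 h after dosing. Protection is abolition of tonic hind-leg extension, scored as protected/tested.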

Data set [6] can be described thus: Neurotoxicity in ip dosed Kunming mouse by rotarod test. Format: toxicity, organism-based. The note with it: in vivo. The gist of the method: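 Phase-II rotarod test in KunMing mice trained on a 3.2 cm rod at 10 rpm, DMSO vehicle. Groups of 10 mice got graded i.p. doses until at least three points fell within 10–90% minimal neurotoxicity, giving the median toxic dose.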
(Falling from the rotarod earlier than controls is read as motor impairment.)

Data set [7] concerns Mus musculus. Kind of data set: Anticonvulsant activity in Kunming mouse assessed as protection against maximal electric shock-induced seizures at 100 mg/kg, ip measured after 4 hrs. Format: functional, organism-based. Further details: dose 100 mg/kg. The gist of the method:
as §4

Data set [8] concerns Mus musculus. Kind of data set: Anticonvulsant activity in Kunming mouse assessed as inhibition of 3-mercaptopropionic acid-induced tonic seizures at 30 mg/kg, ip after 0.5 hrs. The data set is classed as functional. Further details: scale not given: the % may be the effect or the level left. The note with it: route intraperitoneal. The method in brief: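 Kunming mice (18–22 g, 10/group) received test compound i.p. in DMSO; 0.5 h later 3-mercaptopropionic acid, 60 mg/kg in saline, was given s.c. Mice were scored for clonic seizures, tonic seizures (hind-leg extension) and deaths.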

Data set [9] deals with Mus musculus. Kind of data set: Anticonvulsant activity against maximal electric shock-induced seizures in ip dosed Kunming mouse assessed as median effective dose. The data set is classed as functional. The gist of the method: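 Phase-II MES test in KunMing mice (18–22 g), DMSO vehicle, corneal electrode stimulus 0.2 s. Groups of 10 mice got a range of i.p. doses until at least three points fell within 10–90% seizure protection, giving the median effective dose. Endpoint is abolition of tonic hind-leg extension.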

For data set [10], the system named is Mus musculus. Kind of data set: Anticonvulsant activity in Kunming mouse assessed as protection against maximal electric shock-induced seizures at 30 mg/kg, ip measured after 0.5 hrs. The data set is classed as functional, organism-based. The arrangement: dose 30 mg/kg. The method in brief:
as §4

For data set [11], the system named is Mus musculus. As to the kind of experiment: Anticonvulsant activity in Kunming mouse assessed as inhibition of isoniazid-induced tonic seizures at 50 mg/kg, ip after 1 hrs. Format: functional. Further details: scale not given: the % may be the effect or the level left. The settings on record: route intraperitoneal. The method in brief: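 Isoniazid given at 250 mg/kg, a dose convulsing all controls, to KunMing mice pretreated i.p. with compound or DMSO. Mice were caged individually and observed for 1 h, counting clonic seizures, tonic seizures and deaths.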

The test system of data set [12] is Mus musculus. As to the kind of experiment: Anticonvulsant activity in Kunming mouse assessed as inhibition of subcutaneous pentylenetetrazol-induced tonic seizures at 50 mg/kg, ip after 0.5 hrs. The data set is classed as functional. The arrangement: scale not given: the % may be the effect or the level left.
Data set [13] deals with Mus musculus. Kind of data set: Anticonvulsant activity in Kunming mouse assessed as inhibition of bicuculline-induced clonic seizures at 30 mg/kg, ip after 0.5 hrs. Format: functional. The arrangement: scale not given: the % may be the effect or the level left. The settings on record: route intraperitoneal. The method in brief: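 Bicuculline, 5.4 mg/kg s.c. and used within 15–45 min of preparation, was given 0.5 h after i.p. compound or DMSO to KunMing mice, 10 per group. Mice were isolated and observed for at least 0.5 h for clonic seizures, tonic seizures and lethality.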

For data set [14], the system named is Mus musculus. As to the kind of experiment: Anticonvulsant activity in Kunming mouse assessed as inhibition of thiosemicarbazide-induced tonic seizures at 30 mg/kg, ip after 2.5 hrs. Format: functional. The arrangement: scale not given: the % may be the effect or the level left. The note with it: route intraperitoneal. The gist of the method:
as §1

The test system of data set [15] is Mus musculus. As to the kind of experiment: Anticonvulsant activity in Kunming mouse assessed as inhibition of isoniazid-induced death at 50 mg/kg, ip after 1 hrs. The arrangement: scale not given: the % may be the effect or the level left. The data set is classed as functional. The note with it: route intraperitoneal.
For data set [16], the system named is Mus musculus. Kind of data set: Neurotoxicity in Kunming mouse at 100 mg/kg, ip after 4 hrs. Format: toxicity, organism-based. Further details: dose 100 mg/kg, route intraperitoneal. The note with it: in vivo. The method in brief: as §3
The subject of data set [17] is Mus musculus. Kind of data set: Anticonvulsant activity in Kunming mouse assessed as inhibition of isoniazid-induced clonic seizures at 50 mg/kg, ip after 1 hrs. Format: functional. The arrangement: scale not given: the % may be the effect or the level left. The note with it: route intraperitoneal.
In data set [18] the test system is Mus musculus. Kind of data set: Neurotoxicity in Kunming mouse at 100 mg/kg, ip after 0.5 hrs. The data set is classed as toxicity, organism-based. The arrangement: dose 100 mg/kg, route intraperitoneal. The note with it: in vivo. The method in brief:
as §3

Data set [19] is filed under the species Mus musculus. As to the kind of experiment: Protective index, ratio of TD50 for neurotoxicity in Kunming mouse to ED50 for inhibition of MES-induced seizures in Kunming mouse. Format: functional.
Data set [20] relates to Mus musculus. As to the kind of experiment: Anticonvulsant activity in Kunming mouse assessed as protection against maximal electric shock-induced seizures at 300 mg/kg, ip measured after 0.5 hrs. Format: functional, organism-based. Further details: dose 300 mg/kg. The gist of the method: as §4
For data set [21], the system named is Mus musculus. Kind of data set: Anticonvulsant activity in Kunming mouse assessed as inhibition of subcutaneous pentylenetetrazol-induced clonic seizures at 50 mg/kg, ip after 0.5 hrs. Format: functional. The arrangement: scale not given: the % may be the effect or the level left. The method in brief: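 Compound or vehicle (DMSO) given i.p. to KunMing mice, 10 per group, before the pentylenetetrazol challenge. Mice were held in individual cages and observed for 0.5 h. Clonic seizures, tonic seizures (hind-leg extension) and deaths were counted.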

Data set [22] relates to Mus musculus. As to the kind of experiment: Neurotoxicity in Kunming mouse at 300 mg/kg, ip after 0.5 hrs. The arrangement: dose 300 mg/kg, route intraperitoneal. Format: toxicity, organism-based. The note with it: in vivo. The gist of the method: as §3
For data set [23], the system named is Mus musculus. As to the kind of experiment: Anticonvulsant activity in Kunming mouse assessed as protection against maximal electric shock-induced seizures at 30 mg/kg, ip measured after 4 hrs. Format: functional, organism-based. Further details: dose 30 mg/kg. The gist of the method: as §4
Data set [24] concerns Mus musculus. As to the kind of experiment: Anticonvulsant activity in Kunming mouse assessed as protection against maximal electric shock-induced seizures at 300 mg/kg, ip measured after 4 hrs. Further details: dose 300 mg/kg. Format: functional, organism-based. The method in brief:
as §4

The test system of data set [25] is Mus musculus. As to the kind of experiment: Anticonvulsant activity in Kunming mouse assessed as inhibition of 3-mercaptopropionic acid-induced clonic seizures at 30 mg/kg, ip after 0.5 hrs. The note with it: route intraperitoneal. Further details: scale not given: the % may be the effect or the level left. The data set is classed as functional. The gist of the method:
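3-Mercaptopropionic acid, 60 mg/kg in saline, was injected s.c. 0.5 h after i.p. compound or DMSO in KunMing mice, 10 per group. Clonic and tonic seizures and deaths were scored.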

The source made the active and inactive calls. The calls are words filed in the database; no cut-off is given here.

The TD50 is the 50% point of the dose-response relation for the toxic effect studied. Broadly, the ED50 is the dose that gives a 50% effect, or the effect in half of the subjects. `O=C1CC(c2ccccc2Br)n2ncnc2N1` (stereo not drawn): the Activity in the data set on Mus musculus [1] was 100%; in the data set on Mus musculus [2], 10%; with Mus musculus [3] it was “Non-toxic”; with Mus musculus [4] it was 50%; in the data set on Mus musculus [8], 0%; in the data set with Mus musculus [11], 0%. Besides, the Activity is on record as 0% with Mus musculus [12]; 100% with Mus musculus [13]; 0% in the data set on Mus musculus [14]; 30% with Mus musculus [15]; “Non-toxic” in the data set with Mus musculus [16]; 100% with Mus musculus [17]. Moreover, the Activity entry in the data set with Mus musculus [18] is “Non-toxic”; with Mus musculus [21], 0%; in the data set with Mus musculus [22], “Non-toxic”; in the data set on Mus musculus [25], 100%. The outcome in the data set with Mus musculus [5], in the data set with Mus musculus [10] and in the data set with Mus musculus [20] was Active. In addition, the TD50 in data set [6] worked out at 685 mg/kg. The outcome in the data set on Mus musculus [7], with Mus musculus [23] and in the data set on Mus musculus [24] was inactive. The ED50 in the data set with Mus musculus [9] is 19.7 mg/kg. Moreover, the “Ratio TD50/ED50” value in the data set filed under Mus musculus [19] stood at 34.8.
`NC(=O)N1c2ccccc2C=Cc2ccccc21` [CARBAMAZEPINE]: the Activity with Mus musculus [1] was found to be 100%; in the data set with Mus musculus [2] it was 0%; with Mus musculus [4], 20%; with Mus musculus [8] it was 0%; with Mus musculus [11] it was 0%; with Mus musculus [12], 0%. Further, the Activity is 100% in the data set with Mus musculus [13]; 0% in the data set on Mus musculus [14]; 50% in the data set with Mus musculus [17]; 100% in the data set with Mus musculus [21]; 100% in the data set on Mus musculus [25]. The ED50 in the data set with Mus musculus [9] was determined as 11.8 mg/kg. In the data set listed under Mus musculus [19], the “Ratio TD50/ED50” value is 6.4.

Values taken from ChEMBL document CHEMBL1806414, “Synthesis and anticonvulsant activity of 7-phenyl-6,7-dihydro-[1,2,4]triazolo[1,5-a]pyrimidin-5(4H)-ones and their derivatives” (Eur J Med Chem, 2011).
